In ChEMBL document CHEMBL4002589, “Tri- and Tetrasubstituted Pyridinylimidazoles as Covalent Inhibitors of c-Jun N-Terminal Kinase 3” (J Med Chem, 2017):
Activity calls are given as the source filed them. The rule behind the calls is not given here.

Tests used:
[1] = molecular target: Mitogen-activated protein kinase 14 (Homo sapiens, UniProt Q16539); experiment: Inhibition of GST-His tagged human p38alpha expressed in Escherichia coli assessed as reduction in ATF2 phosphorylation measured after 60 mins by ELISA
Summary of the method: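 ELISA kinase assays run in parallel for JNK3 and p38α, with 60 min incubation. IC50 values are the mean of three experiments.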

[2] = molecular target: Mitogen-activated protein kinase 10 (Homo sapiens, UniProt P53779); experiment: Inhibition of recombinant 6x-His-tagged JNK3 (39 to 402 residues) (unknown origin) expressed in Escherichia coli BL21(DE3) assessed as reduction in ATF2 phosphorylation measured after 50 mins by ELISA
[3] = molecular target: MAP kinase-activated protein kinase 2 (Homo sapiens) (UniProt P49137); experiment: Inhibition of human MAPKAPK2 expressed in Sf9 cells assessed as residual activity at 0.5 uM relative to control
Summary of the method: (§1)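 Each inhibitor is tested at a single concentration, 1 µM or 0.5 µM depending on the compound. Results are reported as residual kinase activity.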

[4] = molecular target: Angiopoietin-1 receptor (Homo sapiens) (UniProt Q02763); experiment: Inhibition of human wild type C-terminal GST-His-tagged TIE2 expressed in Sf9 cells assessed as residual activity at 0.5 uM relative to control; summary of the method: as §1
[5] = Glutathione reactivity at 10 uM after 54 mins in presence of 5 mM GSH by HPLC method
Summary of the method: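 Test compound (10 µM) is incubated with glutathione (5 mM) under conditions like those of the kinase activity assay (max. concentration 10 µM, 54 min, 37°C).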

[6] = system: Mitogen-activated protein kinase 10 (Homo sapiens), P53779 [C154A]; experiment: Covalent binding affinity to JNK3 C154A mutant (unknown origin) at 5 molar excess after 1 hr by LC-muESI-QTOF mass spectrometry
Summary of the method: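 Intact-protein mass spectrometry with a JNK3 mutant carrying Cys-154→Ala. Inhibitor is incubated with the protein. Unbound and reversibly bound ligand are removed by chromatography and by a high declustering potential before ionization. The protein is then analysed by LC-µESI-QTOF to look for a mass shift from a covalent adduct.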

[7] = molecular target: Casein kinase I isoform delta (Homo sapiens) (UniProt P48730); experiment: Inhibition of CK1 delta (unknown origin) assessed as residual activity at 0.5 uM; summary of the method: as §1
[8] = Drug metabolism in human liver microsomes at 100 uM preincubated with NADPH regenerating system for 5 mins followed by addition of liver microsomes measured after 180 mins by LC-MS analysis; format: ADME, microsome; details: read-out: Drug metabolism

Mitogen-activated protein kinase 10, sequence (P53779 whole entry, the tested form may be a part): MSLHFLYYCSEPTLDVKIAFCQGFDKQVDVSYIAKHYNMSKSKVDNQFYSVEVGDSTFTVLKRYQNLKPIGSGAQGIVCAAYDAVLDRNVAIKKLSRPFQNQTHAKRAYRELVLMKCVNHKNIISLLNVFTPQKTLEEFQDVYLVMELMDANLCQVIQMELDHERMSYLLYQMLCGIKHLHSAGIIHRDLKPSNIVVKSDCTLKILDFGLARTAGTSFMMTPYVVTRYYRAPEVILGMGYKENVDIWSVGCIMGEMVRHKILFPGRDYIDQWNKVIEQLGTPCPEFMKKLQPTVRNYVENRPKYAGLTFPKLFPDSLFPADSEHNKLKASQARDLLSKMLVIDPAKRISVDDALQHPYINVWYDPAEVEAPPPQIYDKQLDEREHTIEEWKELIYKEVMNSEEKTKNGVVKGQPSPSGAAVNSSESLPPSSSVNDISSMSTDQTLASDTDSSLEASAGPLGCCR
Mitogen-activated protein kinase 14, sequence (Q16539 whole entry): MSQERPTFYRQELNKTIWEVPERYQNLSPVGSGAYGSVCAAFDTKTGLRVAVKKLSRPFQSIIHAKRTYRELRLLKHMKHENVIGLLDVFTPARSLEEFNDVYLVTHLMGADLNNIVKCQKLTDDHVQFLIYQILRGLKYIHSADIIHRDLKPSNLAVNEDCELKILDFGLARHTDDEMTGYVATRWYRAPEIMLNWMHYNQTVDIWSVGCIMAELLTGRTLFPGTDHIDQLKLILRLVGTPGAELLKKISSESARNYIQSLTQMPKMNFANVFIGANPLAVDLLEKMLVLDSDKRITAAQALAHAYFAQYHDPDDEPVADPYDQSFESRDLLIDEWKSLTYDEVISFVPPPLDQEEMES
Mitogen-activated protein kinase 10 (Homo sapiens), P53779 [C154A], sequence (P53779 whole entry C154A): as the sequence (P53779 whole entry, the tested form may be a part) above, with C154A counted along it
Casein kinase I isoform delta (Homo sapiens), sequence (P48730 whole entry, looked up, canonical isoform): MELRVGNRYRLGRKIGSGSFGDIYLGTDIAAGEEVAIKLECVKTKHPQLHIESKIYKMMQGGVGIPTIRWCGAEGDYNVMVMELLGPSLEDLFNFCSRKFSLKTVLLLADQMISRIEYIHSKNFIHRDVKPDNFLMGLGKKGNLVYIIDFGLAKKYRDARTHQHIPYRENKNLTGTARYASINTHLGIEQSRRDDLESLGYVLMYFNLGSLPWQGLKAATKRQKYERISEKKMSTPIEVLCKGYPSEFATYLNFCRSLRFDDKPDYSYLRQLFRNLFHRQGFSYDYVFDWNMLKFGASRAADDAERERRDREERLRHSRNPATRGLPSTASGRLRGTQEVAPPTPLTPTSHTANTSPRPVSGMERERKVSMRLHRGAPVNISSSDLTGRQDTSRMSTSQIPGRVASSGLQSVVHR
Angiopoietin-1 receptor (Homo sapiens), sequence (Q02763 whole entry): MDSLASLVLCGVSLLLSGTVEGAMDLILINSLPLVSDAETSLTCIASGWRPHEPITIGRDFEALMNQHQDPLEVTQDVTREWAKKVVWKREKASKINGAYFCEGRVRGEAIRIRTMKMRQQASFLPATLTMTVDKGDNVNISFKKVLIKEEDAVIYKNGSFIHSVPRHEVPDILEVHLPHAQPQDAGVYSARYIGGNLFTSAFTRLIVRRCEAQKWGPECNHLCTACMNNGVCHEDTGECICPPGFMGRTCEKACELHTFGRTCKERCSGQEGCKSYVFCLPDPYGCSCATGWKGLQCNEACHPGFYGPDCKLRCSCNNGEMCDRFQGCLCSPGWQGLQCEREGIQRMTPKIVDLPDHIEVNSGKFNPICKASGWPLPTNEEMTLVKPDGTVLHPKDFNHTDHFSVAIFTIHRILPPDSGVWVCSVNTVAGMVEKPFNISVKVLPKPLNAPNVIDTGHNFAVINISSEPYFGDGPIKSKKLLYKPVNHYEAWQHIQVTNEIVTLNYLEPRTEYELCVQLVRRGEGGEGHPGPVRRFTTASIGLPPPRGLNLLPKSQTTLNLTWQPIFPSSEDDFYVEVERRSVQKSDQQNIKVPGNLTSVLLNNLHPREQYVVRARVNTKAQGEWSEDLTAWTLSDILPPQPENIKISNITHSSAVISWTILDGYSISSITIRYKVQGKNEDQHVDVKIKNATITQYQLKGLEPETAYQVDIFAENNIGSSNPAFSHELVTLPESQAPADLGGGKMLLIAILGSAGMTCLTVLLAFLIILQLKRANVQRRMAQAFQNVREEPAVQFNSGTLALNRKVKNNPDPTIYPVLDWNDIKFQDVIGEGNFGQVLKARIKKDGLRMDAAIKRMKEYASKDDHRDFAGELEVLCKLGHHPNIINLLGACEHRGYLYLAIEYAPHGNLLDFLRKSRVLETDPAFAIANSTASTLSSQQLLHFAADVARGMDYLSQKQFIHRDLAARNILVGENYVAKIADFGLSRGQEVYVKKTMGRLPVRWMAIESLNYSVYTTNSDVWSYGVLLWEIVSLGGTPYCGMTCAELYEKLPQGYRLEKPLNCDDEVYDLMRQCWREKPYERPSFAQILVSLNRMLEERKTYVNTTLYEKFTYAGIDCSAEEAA
MAP kinase-activated protein kinase 2 (Homo sapiens), sequence (P49137 whole entry, looked up): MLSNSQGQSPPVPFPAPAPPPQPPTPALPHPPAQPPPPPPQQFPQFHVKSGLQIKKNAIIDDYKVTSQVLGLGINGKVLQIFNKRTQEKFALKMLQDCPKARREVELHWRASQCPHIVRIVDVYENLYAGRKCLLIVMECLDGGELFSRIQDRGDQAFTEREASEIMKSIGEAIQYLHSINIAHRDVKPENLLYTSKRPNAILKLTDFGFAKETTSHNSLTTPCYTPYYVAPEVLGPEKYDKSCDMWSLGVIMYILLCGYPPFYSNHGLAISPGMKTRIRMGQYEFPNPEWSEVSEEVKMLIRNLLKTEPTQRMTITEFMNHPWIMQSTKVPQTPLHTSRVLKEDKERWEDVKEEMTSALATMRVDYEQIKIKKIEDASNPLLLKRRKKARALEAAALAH

| IC50 [1] | IC50 [2] | SMILES | also measured |
| --- | --- | --- | --- |
| 0.003 µM | 0.002 µM | C=CC(=O)Nc1cccc(C(=O)Nc2ccc(Nc3cc(-c4c(-c5ccc(F)cc5)nc(SC)n4C)ccn3)c(C)c2)c1 |  |
| 0.0008 µM | 0.0006 µM | C=CC(=O)Nc1cccc(C(=O)Nc2ccc(Nc3cc(-c4[nH]c(SC)nc4-c4ccc(F)cc4)ccn3)cc2)c1 |  |
| 0.217 µM | 0.003 µM | C=CC(=O)Nc1cccc(C(=O)Nc2cccc(Nc3cc(-c4c(-c5ccc(F)cc5)nc(SC)n4C)ccn3)c2)c1 |  |
| 0.036 µM | 0.0003 µM | C=CC(=O)Nc1cccc(C(=O)Nc2ccc(Nc3cc(-c4c(-c5ccc(F)cc5)nc(SC)n4C)ccn3)cc2)c1 | Activity [3]: 30 to 50%; Activity [4]: 30 to 50%; Drug metabolism [5]: Metabolite detected; Activity [6]: inactive; Activity [7]: 30 to 50%; metabolised at 3 h, 100 µM [8]: 13% |
| 0.047 µM | 0.01 µM | C=CC(=O)Nc1ccc(C(=O)Nc2ccc(Nc3cc(-c4c(-c5ccc(F)cc5)nc(SC)n4C)ccn3)cc2)cc1 | Activity [6]: inactive |
| 5.92 µM | 0.2 µM | C=CC(=O)Nc1ccc(C(=O)Nc2ccc(Nc3cc(-c4[nH]c(SC)nc4C)ccn3)cc2)cc1 |  |
| > 10 µM | 0.253 µM | CCC(=O)Nc1cccc(C(=O)Nc2ccc(Nc3cc(-c4[nH]c(SC)nc4C)ccn3)cc2)c1 |  |
| 0.1 µM | 0.003 µM | C=CC(=O)Nc1cccc(C(=O)Nc2cccc(Nc3cc(-c4c(-c5ccc(F)cc5)nc(SC)n4C)ccn3)c2)c1C |  |
| 0.017 µM | 0.024 µM | CSc1nc(-c2ccc(F)cc2)c(-c2ccnc(Nc3ccc(N)cc3)c2)[nH]1 |  |
| 0.126 µM | 0.023 µM | CCC(=O)Nc1cccc(C(=O)Nc2ccc(Nc3cc(-c4c(-c5ccc(F)cc5)nc(SC)n4C)ccn3)cc2)c1 |  |
| 0.035 µM | 0.008 µM | C=CC(=O)Nc1ccc(C(=O)Nc2ccc(Nc3cc(-c4c(-c5ccc(F)cc5)nc(SC)n4C)ccn3)c(C)c2)cc1 |  |
| 0.022 µM | 0.025 µM | CCC(=O)Nc1ccc(C(=O)Nc2ccc(Nc3cc(-c4c(-c5ccc(F)cc5)nc(SC)n4C)ccn3)c(C)c2)cc1 |  |
| 0.003 µM | 0.003 µM | C=CC(=O)Nc1ccc(C(=O)Nc2ccc(Nc3cc(-c4[nH]c(SC)nc4-c4ccc(F)cc4)ccn3)cc2)cc1 |  |
| 0.241 µM | 0.175 µM | CCC(=O)Nc1cccc(C(=O)Nc2cccc(Nc3cc(-c4c(-c5ccc(F)cc5)nc(SC)n4C)ccn3)c2)c1 |  |
| 0.004 µM | 0.002 µM | CCC(=O)Nc1cccc(C(=O)Nc2ccc(Nc3cc(-c4[nH]c(SC)nc4-c4ccc(F)cc4)ccn3)cc2)c1 |  |
| 0.017 µM | 0.027 µM | CCC(=O)Nc1ccc(C(=O)Nc2ccc(Nc3cc(-c4c(-c5ccc(F)cc5)nc(SC)n4C)ccn3)cc2)cc1 |  |
| 0.149 µM | 0.03 µM | CSc1nc(-c2ccc(F)cc2)c(-c2ccnc(Nc3ccc(NC(=O)c4cccc(N)c4)cc3)c2)n1C |  |
| 0.038 µM | 0.017 µM | CCC(=O)Nc1cccc(C(=O)Nc2ccc(Nc3cc(-c4c(-c5ccc(F)cc5)nc(SC)n4C)ccn3)cc2)c1C |  |
| 0.002 µM | 0.002 µM | C=CC(=O)Nc1cccc(C(=O)Nc2ccc(Nc3cc(-c4c(-c5ccc(F)cc5)nc(SC)n4C)ccn3)cc2)c1C |  |
| 0.026 µM | 0.004 µM | C=CC(=O)Nc1ccc(C(=O)Nc2cccc(Nc3cc(-c4c(-c5ccc(F)cc5)nc(SC)n4C)ccn3)c2)cc1 |  |
